Laboratory results reported in ChEMBL document CHEMBL5712905, “H3K27M induces defective chromatin spread of PRC2-mediated repressive H3K27me2/me3 and is essential for glioma tumorigenesis” (2019).
Active and inactive are the calls of the source. The calls are words filed in the database; no cut-off is given here.

What was measured:
BT-245 [1] = test: Growth inhibition of human BT-245 cells expressing mutant K27M at 5 uM assessed as normalized cell index after 7 days by Alamar blue assay relative to control; format: functional; details: time 7 day
In short: (§1)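 Tumor-derived cells were grown in NS-A proliferation medium with bFGF (10 ng/mL), rhEGF (20 ng/mL) and heparin on poly-L-ornithine/laminin coating. They were plated at 7000 cells/well and exposed to EZH2 inhibitor (0.5–10 uM) or DMSO vehicle for 7 days, with media changed every 3 days. Alamar blue was added on day 7 for 6 h and absorbance read at 570 and 600 nm. Percent difference versus untreated growth control was derived from an extinction-coefficient formula; values are the mean of three replicates ± SEM.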

BT-245 [2] = test: Growth inhibition of human BT-245 cells expressing mutant K27M at 1.5 uM assessed as normalized cell index after 7 days by Alamar blue assay relative to control; format: functional; details: time 7 day; in short: as §1
BT-245 [3] = test: Growth inhibition of K27M knock-out human BT-245 cells at 4 uM assessed as normalized cell index after 7 days by Alamar blue assay relative to control; format: functional; details: time 7 day; in short: as §1
BT-245 [4] = test: Growth inhibition of K27M knock-out human BT-245 cells at 1.5 uM assessed as normalized cell index after 7 days by Alamar blue assay relative to control; format: functional; details: time 7 day; in short: as §1
[5] = biological target: Histone-lysine N-methyltransferase EZH2 (Homo sapiens) (UniProt Q15910); test: Inhibition of EZH2 in human BT-245 cells expressing mutant K27M assessed as decrease in H3K27me3 deposition by western blot method; format: cell-based
BT-245 [6] = test: Growth inhibition of human BT-245 cells expressing mutant K27M at 2.5 uM assessed as normalized cell index after 7 days by Alamar blue assay relative to control; format: functional; details: time 7 day; in short: as §1
[7] = biological target: Histone-lysine N-methyltransferase EZH2 (Homo sapiens) (UniProt Q15910); test: Inhibition of EZH2 in human BT-245 cells expressing mutant K27M assessed as decrease in H3K27me2 deposition by western blot method; format: cell-based
BT-245 [8] = test: Growth inhibition of human BT-245 cells expressing mutant K27M at 10 uM assessed as normalized cell index after 7 days by Alamar blue assay relative to control; format: functional; details: time 7 day; in short: as §1
BT-245 [9] = test: Growth inhibition of K27M knock-out human BT-245 cells at 10 uM assessed as normalized cell index after 7 days by Alamar blue assay relative to control; format: functional; details: time 7 day; in short: as §1
BT-245 [10] = test: Growth inhibition of human BT-245 cells expressing mutant K27M at 4 uM assessed as normalized cell index after 7 days by Alamar blue assay relative to control; format: functional; details: time 7 day; in short: as §1
BT-245 [11] = test: Growth inhibition of K27M knock-out human BT-245 cells at 3.5 uM assessed as normalized cell index after 7 days by Alamar blue assay relative to control; format: functional; details: time 7 day; in short: as §1
BT-245 [12] = test: Growth inhibition of human BT-245 cells expressing mutant K27M at 3 uM assessed as normalized cell index after 7 days by Alamar blue assay relative to control; format: functional; details: time 7 day; in short: as §1
BT-245 [13] = test: Growth inhibition of human BT-245 cells expressing mutant K27M at 3.5 uM assessed as normalized cell index after 7 days by Alamar blue assay relative to control; format: functional; details: time 7 day; in short: as §1
[14] = biological target: Histone-lysine N-methyltransferase EZH2 (Homo sapiens) (UniProt Q15910); test: Inhibition of EZH2 in human G477 cells assessed as decrease in H3K27me3 deposition by western blot method; format: cell-based
BT-245 [15] = test: Growth inhibition of K27M knock-out human BT-245 cells at 5 uM assessed as normalized cell index after 7 days by Alamar blue assay relative to control; format: functional; details: time 7 day; in short: as §1
[16] = biological target: Histone-lysine N-methyltransferase EZH2 (Homo sapiens) (UniProt Q15910); test: Inhibition of EZH2 in human G477 cells assessed as decrease in H3K27me2 deposition by western blot method; format: cell-based
BT-245 [17] = test: Growth inhibition of K27M knock-out human BT-245 cells at 8 uM assessed as normalized cell index after 7 days by Alamar blue assay relative to control; format: functional; details: time 7 day; in short: as §1
BT-245 [18] = test: Growth inhibition of K27M knock-out human BT-245 cells at 3 uM assessed as normalized cell index after 7 days by Alamar blue assay relative to control; format: functional; details: time 7 day; in short: as §1
BT-245 [19] = test: Growth inhibition of human BT-245 cells expressing mutant K27M at 7 uM assessed as normalized cell index after 7 days by Alamar blue assay relative to control; format: functional; details: time 7 day; in short: as §1
BT-245 [20] = test: Growth inhibition of K27M knock-out human BT-245 cells at 2.5 uM assessed as normalized cell index after 7 days by Alamar blue assay relative to control; format: functional; details: time 7 day; in short: as §1
BT-245 [21] = test: Growth inhibition of K27M knock-out human BT-245 cells at 7 uM assessed as normalized cell index after 7 days by Alamar blue assay relative to control; format: functional; details: time 7 day; in short: as §1
BT-245 [22] = test: Growth inhibition of human BT-245 cells expressing mutant K27M at 0.5 to 10 uM after 7 days by Alamar blue assay; format: functional, cell-based; details: dose 0.5-10 µM, time 7.0 day; in short: as §1
BT-245 [23] = test: Growth inhibition of K27M knock-out human BT-245 cells at 0.5 to 10 uM after 7 days by Alamar blue assay; format: functional, cell-based; details: dose 0.5-10 µM, time 7.0 day; in short: as §1

Sequence of Histone-lysine N-methyltransferase EZH2 (Homo sapiens) (Q15910 whole entry, looked up): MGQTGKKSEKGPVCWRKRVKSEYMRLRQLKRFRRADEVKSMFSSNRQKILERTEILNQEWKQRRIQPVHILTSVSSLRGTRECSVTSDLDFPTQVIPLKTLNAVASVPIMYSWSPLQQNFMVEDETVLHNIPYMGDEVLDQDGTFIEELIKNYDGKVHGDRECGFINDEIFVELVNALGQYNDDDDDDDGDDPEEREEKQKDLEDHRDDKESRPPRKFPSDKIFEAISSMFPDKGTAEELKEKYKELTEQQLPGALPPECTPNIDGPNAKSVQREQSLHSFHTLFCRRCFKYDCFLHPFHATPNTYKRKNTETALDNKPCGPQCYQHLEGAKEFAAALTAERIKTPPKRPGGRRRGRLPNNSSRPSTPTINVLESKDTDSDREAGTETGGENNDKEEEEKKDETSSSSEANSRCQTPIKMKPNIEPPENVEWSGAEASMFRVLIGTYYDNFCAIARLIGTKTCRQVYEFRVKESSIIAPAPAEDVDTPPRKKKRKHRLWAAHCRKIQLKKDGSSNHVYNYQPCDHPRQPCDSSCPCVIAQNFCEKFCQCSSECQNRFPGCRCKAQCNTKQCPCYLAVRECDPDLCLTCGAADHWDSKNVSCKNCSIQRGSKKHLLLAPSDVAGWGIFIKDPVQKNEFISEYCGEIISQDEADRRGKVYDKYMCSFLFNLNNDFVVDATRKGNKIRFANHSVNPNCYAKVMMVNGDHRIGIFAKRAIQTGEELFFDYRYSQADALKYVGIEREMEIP

CCCc1cc(C)[nH]c(=O)c1CNC(=O)c1cc(-c2ccc(N3CCN(C(C)C)CC3)nc2)cc2c1cnn2C(C)C
Activity_index (BT-245 [1]): 73.66%
Activity_index (BT-245 [2]): 93.5%
Activity_index (BT-245 [3]): 109.66%
Activity_index (BT-245 [4]): 107.71%
inhibition [5]: Active
Activity_index (BT-245 [6]): 96%
inhibition [7]: Active
Activity_index (BT-245 [8]): 27.95%
Activity_index (BT-245 [9]): 50.02%
Activity_index (BT-245 [10]): 85.7%
Activity_index (BT-245 [11]): 97.97%
Activity_index (BT-245 [12]): 93.39%
Activity_index (BT-245 [13]): 92.89%
inhibition [14]: Active
Activity_index (BT-245 [15]): 108.08%
inhibition [16]: Active
Activity_index (BT-245 [17]): 63.65%
Activity_index (BT-245 [18]): 112.32%
Activity_index (BT-245 [19]): 25.18%
Activity_index (BT-245 [20]): 106.57%
Activity_index (BT-245 [21]): 106.11%

CCCc1cc(C)[nH]c(=O)c1CNC(=O)c1cc(-c2ccnc(N3CCN(C)CC3)c2)cc2c1cnn2C(C)C
Activity (BT-245 [22]): Active
Activity (BT-245 [23]): Active
